Assay [1] has as its system Human immunodeficiency virus 1. Put plainly: In vitro antiviral activity in HIV-1 CEM-SS cytoprotection assay. It is filed as functional, organism-based. The settings on record: Human immunodeficiency virus 1, CEM-SS. The method in brief:
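Cytoprotection assay using CEM-SS cells infected with HIV-1 RF. Run in duplicate, with triplicates at each compound concentration; individual triplicates varied by 10% or less.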

The test system of another assay is CEM-SS. The assay can be described thus: In vitro cytotoxicity against CEM-SS cells. It is filed as functional, cell-based. The settings on record: Homo sapiens. The method in brief: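 Growth inhibition of CEM-SS cells measured alongside the HIV-1 cytoprotection assay. Run in duplicate, with triplicates at each concentration; individual triplicates varied by 10% or less.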

By EC50 is commonly meant the concentration that produces a half-maximal response. Usually IC50 stands for the concentration that inhibits the measured activity by half. Read a low IC50 as inhibition by little substance.

In assay [1], `C[C@H](NC(=O)c1ccccc1SC(=O)NCCBr)C(N)=O` showed an EC50 of 0.92 µM. In the assay with CEM-SS, it took 8 µM to reach half-maximal inhibition (IC50).

`NC(=O)CCNC(=O)c1ccccc1SC(=O)NCCBr`: the EC50 in assay [1] was 0.48 µM. Further, it took 4.9 µM to reach half-maximal inhibition in the assay with CEM-SS (IC50).

The record behind these values is ChEMBL document CHEMBL1135224, “Benzamide-based thiolcarbamates: a new class of HIV-1 NCp7 inhibitors” (Bioorg Med Chem Lett, 2002).
